The nature of experiment [1]: Her2 expression decrease, cell viability multiplex – SKBR3 breast tumor cells, AlphaScreen, ATP viability, primary screen (AID 461;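 active = Her2 level under about 52% in both replicate screens, with viability over 70% of control, limit read from the data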;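 for Her2 level: lower value means less Her2 protein in the cells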;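 for viability: percent of carrier control wells set as 100% viability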). Conditions: SKBR3 Her2 protein level, 18-24 h, measured here: SKBR3 viability, ATP luminescence, at 10 µM. (In Alpha technology, singlet oxygen from a donor bead excites a nearby acceptor bead.)
Experiment [2] addresses Receptor tyrosine-protein kinase erbB-2 (Homo sapiens) (UniProt P04626). The description is as above. The note with it: 18-24 h, at 10 µM, stronger effect = lower value.
Experiment [3] is described as follows: reduced viability of SK-BR-3 breast cancer cells – cell-based, 24 h, human, pilot screen (AID 572;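 active = viability at or below 10% of carrier control in both of two separate runs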;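 note: compound exposure lasted between 18 and 24 h rather than exactly 24 h; 100% = carrier-treated control wells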). The note with it: SK-BR-3 viability, CellTiter-Glo luminescence, at 10 µM, stronger effect = lower value. On the technique in general: ATP-based viability assays read luminescence as a measure of living cells.
The nature of experiment [4]: HUVEC growth inhibition – cell-based, human, primary screen (AID 575;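 active = viability at or below 30% in both replicate assays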;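 note: 100% = median of untreated cell wells with 0.1% DMSO on each plate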). The note with it: HUVEC proliferation, CellTiter-Glo luminescence, 72 h; at 10 µM; stronger effect = lower value. The gist of the method:
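Test system – primary HUVEC, no more than 12 passages · Dosing – one dose, 10 µM final, 0.1% DMSO · Times – 72 h treatment at 37 °C · Measured by – ATP-based CellTiter-Glo luminescent read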

A short description of experiment [5]: H69AR cell proliferation blockers – human, duplicate replicates, primary screen (AID 580;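 active = viability at or under a set limit in both replicates, limit being median viability minus 3 SD, cut at about 48% in these data, passing the limit was not always enough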;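 note: 100% = mean luminescence of untreated wells and 0% = no signal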). Conditions: H69AR lung tumor cells viability, ATP luminescence, 72 h; at 10 µM; stronger effect = lower value.
The nature of experiment [6]: MRP1 drug-resistance reversers in H69AR cells – cell-based, doxorubicin co-treatment, pilot screen (AID 601). Conditions: CellTiter-Glo, 72 h, at 10 µM; for differential viability (reversal): stronger effect = higher value.
Experiment [7] is described as follows: yeast transport mutant growth inhibition pilot in 384-well plates, post-Golgi transport modulator project (AID 636; in the data active = inhibition above about 31%). The note with it: absorbance 615 nm, about 18 h, stronger effect = higher value.
Experiment [8] can be described thus: growth suppression of yeast trafficking mutant, preliminary HTS, modulators of trafficking downstream of Golgi apparatus project, 1536-format plate, OD 615 nm (AID 637; in the data active = inhibition above about 30%). The note with it: yeast transport mutant growth, absorbance 615 nm, 18 h; stronger effect = higher value.
Setting [9] is: H69AR cells + 2 uM doxorubicin, measured here: viability with 2 uM doxorubicin, stronger effect = lower value.
Where [10] appears, read: H69AR cells, compound alone cytotoxicity.

The values below come from PubChem BioAssay.

Calls of active or inactive are those of the source.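 Rule for the calls, unless noted: active = viability loss from added drug above about 55%, and viability with drug at most 40%, in both replicates (limit read from the data, passing the limit was not always enough); inconclusive = both conditions met in only one replicate; inactive = neither replicate meets both conditions.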

In general, viability refers to a read-out of living cells in per cent, often relative to untreated cells. As usually defined, the inhibition is the change of the read-out against control, counted positive when it falls.

Sequence of Receptor tyrosine-protein kinase erbB-2 (Homo sapiens) (P04626 whole entry, looked up): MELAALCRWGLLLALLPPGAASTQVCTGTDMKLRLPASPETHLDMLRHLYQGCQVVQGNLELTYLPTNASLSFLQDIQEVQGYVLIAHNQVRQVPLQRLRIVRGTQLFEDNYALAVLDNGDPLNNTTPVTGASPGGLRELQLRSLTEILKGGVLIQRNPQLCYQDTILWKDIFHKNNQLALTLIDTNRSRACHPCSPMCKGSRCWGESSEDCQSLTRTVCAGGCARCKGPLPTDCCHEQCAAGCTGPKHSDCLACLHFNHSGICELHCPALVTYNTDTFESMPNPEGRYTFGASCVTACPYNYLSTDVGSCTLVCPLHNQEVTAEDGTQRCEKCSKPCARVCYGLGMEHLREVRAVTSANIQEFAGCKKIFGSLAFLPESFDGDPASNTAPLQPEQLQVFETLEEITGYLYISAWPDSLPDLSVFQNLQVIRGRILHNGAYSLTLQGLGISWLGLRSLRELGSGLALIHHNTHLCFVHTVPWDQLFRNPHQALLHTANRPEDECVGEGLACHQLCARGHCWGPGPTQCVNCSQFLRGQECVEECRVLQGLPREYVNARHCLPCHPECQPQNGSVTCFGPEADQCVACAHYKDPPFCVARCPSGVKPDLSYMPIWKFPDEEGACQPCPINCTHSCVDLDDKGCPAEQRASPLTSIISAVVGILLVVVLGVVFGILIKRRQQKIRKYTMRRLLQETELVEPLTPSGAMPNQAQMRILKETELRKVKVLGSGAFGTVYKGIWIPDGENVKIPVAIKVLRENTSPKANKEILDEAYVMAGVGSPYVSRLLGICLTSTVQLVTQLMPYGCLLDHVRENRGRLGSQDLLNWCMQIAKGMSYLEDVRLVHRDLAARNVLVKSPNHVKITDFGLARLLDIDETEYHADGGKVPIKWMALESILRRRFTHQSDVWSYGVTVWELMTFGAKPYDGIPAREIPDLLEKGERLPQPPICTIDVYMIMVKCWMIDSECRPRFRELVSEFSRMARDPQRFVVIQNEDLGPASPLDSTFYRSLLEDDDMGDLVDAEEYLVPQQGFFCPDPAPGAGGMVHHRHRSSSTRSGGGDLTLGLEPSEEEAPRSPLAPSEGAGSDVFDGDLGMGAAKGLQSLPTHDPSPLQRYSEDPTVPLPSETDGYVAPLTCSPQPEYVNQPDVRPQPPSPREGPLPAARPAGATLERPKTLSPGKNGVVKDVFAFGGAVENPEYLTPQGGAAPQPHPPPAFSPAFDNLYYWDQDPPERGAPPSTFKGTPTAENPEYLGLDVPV

For the molecule `O=C(Nc1ccc(N2CCOCC2)cc1)c1cccc(S(=O)(=O)N2CCCC2)c1`, the viability is 88.5% in experiment [1]; 88.5% (inactive) in experiment [3]; 96.8% (inactive) in experiment [4]; 98.4% (inactive) in experiment [5]; 93.1% in experiment [6] (setting [9]); 98.4% in experiment [6] (setting [10]). For the same molecule, the Her2 level in experiment [2] is 85% (inactive). Also, in experiment [6] (H69AR cells + 2 uM doxorubicin), the differential viability (reversal) is 5.26% (inactive). Also, the inhibition in experiment [7] is -5% (inactive); in experiment [8] it was -2% (inactive).
On to `C=CCN(C(=O)CNC(=O)c1ccco1)C(C(=O)NC1CCCCC1)c1ccccc1F` (stereo not given), for which the viability in experiment [1] is 108%; in experiment [3], 108% (inactive); in experiment [4], 96.2% (inactive); in experiment [5] it was 100% (inactive); in experiment [6] (setting [9]), 93.5%; in experiment [6] (setting [10]) it was 100%. The Her2 level in experiment [2] was 108% (inactive). For the same molecule, the differential viability (reversal) in experiment [6] (H69AR cells + 2 uM doxorubicin) was 6.92% (inactive). Besides, the values for the inhibition in experiment [7] and in experiment [8] were -2.43% (inactive) and 1.27% (inactive), respectively.
As to `CC(C)(C)C1=C[C@@H](CO)C[C@@H](CO)C1`, the viability in experiment [1] is 86%; in experiment [3] it was 86% (inactive); in experiment [4], 94.2% (inactive); in experiment [5], 87.3% (inactive); in experiment [6] (setting [9]), 87.9%; in experiment [6] (setting [10]), 87.3%. Further, the Her2 level in experiment [2] is 87% (inactive). In addition, the differential viability (reversal) in experiment [6] (H69AR cells + 2 uM doxorubicin) is -0.585% (inactive). For the same molecule, the inhibition is -4.13% (inactive) in experiment [7] and -5.08% (inactive) in experiment [8].
On to `COc1ccc(-n2c(=O)c3c4c(sc3n3c(C)nnc23)CCCC4)cc1`, for which the viability in experiment [1] is 78.5%; in experiment [3] it was 78.5% (inactive); in experiment [4], 101% (inactive); in experiment [5], 96.5% (inactive); in experiment [6] (setting [9]) it was 80.9%; in experiment [6] (setting [10]), 96.5%. The Her2 level in experiment [2] was 94% (inactive). Besides, the differential viability (reversal) in experiment [6] (H69AR cells + 2 uM doxorubicin) was 15.6% (inactive). Moreover, the inhibition in experiment [7] was 0.13% (inactive); in experiment [8] it was -5.33% (inactive).
For `Cc1ccc(O)c(NC(=O)COc2cc(C)ccc2C)c1`, the viability was 93.5% in experiment [1]; 93.5% (inactive) in experiment [3]; 77.7% (inactive) in experiment [4]; 89.4% (inactive) in experiment [5]; 84% in experiment [6] (setting [9]); 89.4% in experiment [6] (setting [10]). Moreover, the Her2 level in experiment [2] was 89.5% (inactive). For the same molecule, in experiment [6] (H69AR cells + 2 uM doxorubicin), the differential viability (reversal) is 5.4% (inactive). The inhibition was -1.97% (inactive) in experiment [7] and -10.3% (inactive) in experiment [8].
With `CCOC(=O)c1[nH]c(=O)c2ccccc2c1O`, the viability in experiment [1] was 106%; in experiment [3], 106% (inactive); in experiment [4], 95.8% (inactive); in experiment [5] it was 90.8% (inactive); in experiment [6] (setting [9]) it was 90.8%; in experiment [6] (setting [10]) it was 90.8%. Besides, the Her2 level in experiment [2] is 94.5% (inactive). Also, the differential viability (reversal) in experiment [6] (H69AR cells + 2 uM doxorubicin) is -0.03% (inactive). Further, the figures for the inhibition in experiment [7] and in experiment [8] were -10% (inactive) and -8.41% (inactive), respectively.
As to `Cc1nn(-c2ccc(F)cc2)c2sc(C(=O)OCC(=O)N3CCC(C)CC3)cc12`, the viability was 93% in experiment [1]; 93% (inactive) in experiment [3]; 76.8% (inactive) in experiment [4]; 102% (inactive) in experiment [5]; 92.6% in experiment [6] (setting [9]); 102% in experiment [6] (setting [10]). For the same molecule, in experiment [2], the Her2 level is 102% (inactive). In experiment [6] (H69AR cells + 2 uM doxorubicin), the differential viability (reversal) is 9.16% (inactive). Besides, the inhibition was -3.87% (inactive) in experiment [7] and -5.81% (inactive) in experiment [8].
For the molecule `CCCC(O)(CCN(C)C)c1ccc(OC)cc1` (stereo not given), the viability in experiment [1] is 89%; in experiment [3] it was 89% (inactive); in experiment [4] it was 98.5% (inactive); in experiment [5], 88.3% (inactive); in experiment [6] (setting [9]), 84%; in experiment [6] (setting [10]) it was 88.3%. For the same molecule, the Her2 level in experiment [2] is 79.5% (inactive). For the same molecule, in experiment [6] (H69AR cells + 2 uM doxorubicin), the differential viability (reversal) was 4.26% (inactive). Besides, the figures for the inhibition in experiment [7] and in experiment [8] were -0.26% (inactive) and 0.48% (inactive), respectively.
Consider `Cc1oc(-c2ccccc2F)nc1CS(=O)(=O)CC(=O)N1CCN(Cc2ccccc2)CC1`, for which the viability is 77.5% in experiment [1]; 77.5% (inactive) in experiment [3]; 102% (inactive) in experiment [4]; 90.2% (inactive) in experiment [5]; 91.4% in experiment [6] (setting [9]); 90.2% in experiment [6] (setting [10]). For the same molecule, the Her2 level in experiment [2] is 91.5% (inactive). Further, the differential viability (reversal) in experiment [6] (H69AR cells + 2 uM doxorubicin) was -1.19% (inactive). The inhibition in experiment [7] is -3.07% (inactive); in experiment [8], -0.98% (inactive).
Regarding `CCNc1nc(NCC)n2c(SCc3nc4ccccc4c(=O)[nH]3)nnc2n1`, the viability in experiment [1] was 100%; in experiment [3] it was 100% (inactive); in experiment [4] it was 106% (inactive); in experiment [5] it was 78.1% (inactive); in experiment [6] (setting [9]), 87.2%; in experiment [6] (setting [10]), 78.1%. Also, the Her2 level in experiment [2] was 112% (inactive). In addition, in experiment [6] (H69AR cells + 2 uM doxorubicin), the differential viability (reversal) was -9.12% (inactive). Also, the results for the inhibition in experiment [7] and in experiment [8] were -1.58% (inactive) and -0.66% (inactive), respectively.
For the molecule `O=C(NC12CC3CC(CC(C3)C1)C2)c1cncc(O)c1`, the viability is 104% in experiment [1]; 104% (inactive) in experiment [3]; 88.2% (inactive) in experiment [4]; 85.6% (inactive) in experiment [5]; 94.9% in experiment [6] (setting [9]); 85.6% in experiment [6] (setting [10]). Besides, the Her2 level in experiment [2] is 89% (inactive). In addition, the differential viability (reversal) in experiment [6] (H69AR cells + 2 uM doxorubicin) was -9.31% (inactive). Further, the figures for the inhibition in experiment [7] and in experiment [8] were -6.36% (inactive) and 0.32% (inactive), respectively.
In the case of `Cn1c(CNc2nc(-c3ccccc3)cs2)nnc1SCC(=O)N1CCc2ccccc21`, the viability is 96.5% in experiment [1]; 96.5% (inactive) in experiment [3]; 81.8% (inactive) in experiment [4]; 93.3% (inactive) in experiment [5]; 83.4% in experiment [6] (setting [9]); 93.3% in experiment [6] (setting [10]). In addition, the Her2 level in experiment [2] was 97.5% (inactive). Further, in experiment [6] (H69AR cells + 2 uM doxorubicin), the differential viability (reversal) is 9.91% (inactive). For the same molecule, the inhibition in experiment [7] was -1.62% (inactive); in experiment [8], 7.14% (inactive).
For the molecule `C/C=C/c1ccc(OCCn2cncn2)c(OC)c1`, the viability in experiment [1] was 98.5%; in experiment [3], 98.5% (inactive); in experiment [4], 95.6% (inactive); in experiment [5], 89.8% (inactive); in experiment [6] (setting [9]), 88.7%; in experiment [6] (setting [10]) it was 89.8%. For the same molecule, the Her2 level in experiment [2] is 126% (inactive). Further, in experiment [6] (H69AR cells + 2 uM doxorubicin), the differential viability (reversal) is 1.09% (inactive). Moreover, the values for the inhibition in experiment [7] and in experiment [8] were 0.14% (inactive) and 0.66% (inactive), respectively.
In the case of `COc1ccc(Cn2nnnc2C(c2cccs2)N2CCOCC2)cc1` (stereo not given), the viability in experiment [1] was 105%; in experiment [3], 105% (inactive); in experiment [4] it was 90.9% (inactive); in experiment [5], 109% (inactive); in experiment [6] (setting [9]), 111%; in experiment [6] (setting [10]) it was 109%. The Her2 level in experiment [2] is 123% (inactive). Moreover, the differential viability (reversal) in experiment [6] (H69AR cells + 2 uM doxorubicin) was -1.24% (inactive). For the same molecule, the values for the inhibition in experiment [7] and in experiment [8] were 3.16% (inactive) and 5.33% (inactive), respectively.
